# Diaphorase act – activates diaphorase or chemically reduces, flagging diaphorase assay artifacts; Diaphorase/resazurin coupled assay, resorufin fluorescence, 16 min; hits give high values; 1 = vehicle wells, 0 = NADH-free wells; activation factor at 20 µM; 190,000 tested, 0.005% active; AID 1229;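 active = diaphorase activity raised at least twofold by the compound at 20 µM; inactive = activation factor below 2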
#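 Material: purified diaphorase enzyme from Clostridium kluyveri; Also added: 0.114 mM NADH and 0.1 mM resazurin, final amounts; Doses: single compound dose of 20 µM, 1% DMSO final; Times: 16 min enzyme reaction, ambient temperature; Detection: resorufin fluorescence, excitation 544 nm, emission 590 nm; Measure: increased resorufin signal from activators or reducing compounds.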
# PfG6PD inh – PfG6PD (Plasmodium falciparum) enzyme inhibition | 350,000 tested, 0.78% active | inhibition, % at 20 µM | PfGluPho enzyme, NADPH resazurin-diaphorase fluorescence;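 active = inhibition reaching at least a set limit at 20 µM in the primary screen, cut at about 59% in these data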;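 also: 0% = DMSO wells with substrate and 100% = DMSO wells lacking glucose-6-phosphate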
# Diaph inh CS – diaphorase inhibition or chemical oxidation counter-screen; inhibition, % at 20 µM; 190,000 tested, 0.69% active; diaphorase resazurin-to-resorufin fluorescence, NADH, 16 min; bacterial (C. kluyveri) enzyme, not human;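 active = primary screen inhibition at 20 µM above a set limit, cut at about 50% in these data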;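 also: plate controls were DMSO with full reaction for no effect and wells lacking NADH for full effect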
#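 Assay system: diaphorase enzyme from Clostridium kluyveri; Input: enzyme working solution with 0.14 U/mL diaphorase; Timing: 16 min at room temperature; Technique: resorufin fluorescence, excitation 544 nm, emission 590 nm; Benchmarks: positive control minus NADH, DMSO neutral control.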
# DTT redox prof – compounds producing H2O2 with reducing agent – biochemical, NIH compound library profiling, artefact control for MLSCN library redox annotation, primary screen | activation, % at 10 µM | 200,000 tested, 0.03% active | DTT-dependent redox cycling H2O2, phenol red/HRP absorbance; 100% = 100 µM peroxide control, 0% = buffer | AID 878;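 active = activation of at least 50% relative to the plate's high and low controls in the primary single-dose screen; inactive = activation below 50%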;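 also: compound incubated with DTT at 0.8 mM final as the reducing agent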
# L major viab – inhibitors of Leishmania major promastigote growth. Leishmania major promastigotes, resazurin fluorescence viability. inhibition, % at 10 µM. 200,000 tested, 9% active. AID 1063;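 also: promastigotes grown with compound for 44 hours at 28 °C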
# G6PDH counter – L. mesenteroides G6PDH inhibition counter-screen; Purified L. mesenteroides G6PDH, diaphorase/resazurin coupled fluorescence, 45 min; inhibition, % at 5 µM; 200,000 tested, 0.12% active
# PfGluPho conf – confirmation of Plasmodium falciparum G6PD inhibitors | shares compounds with PfG6PD inh | inhibition, % at 20 µM | 2,400 tested, 34% active | recombinant PfGluPho, NADPH-diaphorase-resazurin fluorescence;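 active = inhibition of at least 50% at 20 µM in any single replicate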;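 also: 0% = DMSO with substrate and 100% = DMSO lacking glucose-6-phosphate substrate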
# Diaph ctr 10uM – diaphorase inhibition or oxidation at 10 uM NADPH; shares compounds with PfG6PD inh; 820 tested, 39% active; inhibition, % at 20 µM; diaphorase-coupled resazurin reduction, fluorescence, NADPH 10 uM;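 active = average inhibition reaching 50% or more with the compound at 20 µM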;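 also: resorufin red fluorescence formed as diaphorase reduces resazurin using NADPH; 0% = DMSO with enzyme and 100% = DMSO without enzyme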
# Diaph ctr 30uM – counter-screen for P. falciparum G6PD inhibitors: diaphorase inhibitors, oxidizers. inhibition, % at 20 µM. AID 504863. 820 tested, 29% active. shares compounds with PfG6PD inh. Diaphorase/resazurin coupled assay, resorufin fluorescence, 30 uM NADPH;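 active = inhibition averaging 50% or more, tested at 20 µM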;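 also: 0% = DMSO with enzyme and 100% = DMSO wells lacking diaphorase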
# Numbers without * were called inactive; . = no result given. Only a selection was taken, and hits are over-represented in it overall. Rule as the data show it, unless noted: active = inhibition above about 50%; inactive = the rest.
SMILES,Diaphorase act,PfG6PD inh,Diaph inh CS,DTT redox prof,L major viab,G6PDH counter,PfGluPho conf,others
O=C(CSc1nc2ncc(Cl)cc2[nH]1)NCC(=O)Nc1ccc(F)c(F)c1F,.,79*,.,.,.,.,31,
O=C(O)c1ccc(-c2ccc(/C=N/Nc3ccc([N+](=O)[O-])cc3)o2)cc1,.,71*,.,.,.,.,36,
O=C(c1cc(S(=O)(=O)N2CCOCC2)ccc1F)N(CCc1ccccc1)Cc1ccccc1,.,20,.,.,.,.,.,
C=CC(=O)N1C/C(=C/c2ccc(Cl)cc2)C(=O)/C(=C\c2ccc(Cl)cc2)C1,.,76*,.,.,.,.,26,
CN=c1sc(C(=O)Nc2ccccc2)c(C)n1C,1.1,1,-7,0,9,3,.,
CC(=O)Nc1ccc(S(=O)(=O)/N=C2\C(=O)c3ccccc3C([O-])=C2n2cc[n+](-c3ccccn3)c2)cc1,.,69*,.,.,.,.,56*,Diaph ctr 10uM=35;Diaph ctr 30uM=36
O=C1/C(=C/Nc2cccc([N+](=O)[O-])c2)CCc2ccccc21,0.6,67*,39,0,48,31,35,
COC(=O)c1sc(=S)n(-c2cc(F)ccc2F)c1N,0.9,60*,12,0,-3,-2,21,
CC(C)c1ccc(NC2CCCN(C(=O)c3ccnc(Cl)c3)C2)cc1 (stereo not given),.,5,.,.,.,.,.,
COC1(OC)C=CC(=O)C=C1NC(=O)c1ccccc1OC(C)=O,.,63*,.,.,.,.,64*,Diaph ctr 10uM=4;Diaph ctr 30uM=-5
O=C(CSc1nnc(SCc2ccc(Cl)cc2)s1)N/N=C/c1c[nH]c2ccccc12,0.8,60*,25,0,65*,6,33,
COc1ccc2[nH]cc(CCNC(=O)c3ccc4ccccc4n3)c2c1,.,62*,.,.,.,.,40,
O=C(Nc1cccnc1)c1ccc(S(=O)(=O)N2CCCCCC2)cc1,0.9,0,5,0,6,-1,.,
COc1ccccc1N1C(=O)C2CC(C)=C(C)CC2C1=O (stereo not given),0.8,9,20,-1,-4,4,.,
O=C1C(=O)N(c2cccc(Cl)c2)C(c2ccccc2[N+](=O)[O-])/C1=C(\O)c1ccccc1 (stereo not given),0.9,34,15,-4,4,1,.,
CC(c1ccccc1)C(OC(=O)c1cccc([N+](=O)[O-])c1C(=O)O)c1ccccc1 (stereo not given),.,-9,.,.,.,.,.,
Cc1cc(C)c(C#N)c(=N)o1,0.9,66*,12,3,-3,18,47,
Cc1cc(C)c2oc(-c3ccc(C)c(NC(=S)NC(=O)c4cccs4)c3)nc2c1,0.9,-9,8,3,4,6,.,
CCOc1ccccc1N1CSC2=C(C#N)C(c3c(OC)ccc4ccccc34)CC(=O)N2C1 (stereo not given),0.3,74*,67*,-1,9,42,31,
CCOC(=O)c1sc2nc(-c3ccco3)c3c(c2c1N)CC(C)(C)OC3,0.9,64*,13,.,.,5,10,
CCOC(=O)C1CCN(S(=O)(=O)c2ccc(Cl)cc2OC)CC1,0.9,20,13,0,-1,-3,.,
COc1cc(C(=O)NC2CCN(Cc3ccccc3)CC2)cc(Cl)c1OC,.,11,.,.,.,.,.,
COc1ccc(NC2CCCN(Cc3cccc4cnccc34)C2)cc1 (stereo not given),.,10,.,.,.,.,.,
CCCCC/C=C/C1=CC(=O)C[C@H](c2ccc(OC)c(OC)c2)C1,.,13,.,.,.,.,.,
Cc1ccc2c(c1)Oc1ccc([N+](=O)[O-])cc1C(=O)N2,1,-6,-4,2,-4,1,.,
SMILES,Diaphorase act,PfG6PD inh,Diaph inh CS,DTT redox prof,L major viab,G6PDH counter,PfGluPho conf,others
CCOC(=O)C(=NCCCN1CCOCC1)NNc1cccc(C(F)(F)F)c1,1,-23,4,-2,11,11,.,
COc1ccccc1-c1coc2c(CN3CCOCC3)c(O)ccc2c1=O,.,-19,.,.,.,.,.,
O=C(CN1CCN(c2ccc(O)cc2)CC1)Nc1ccc2c(c1)OCCO2,0.6,71*,38,0,-2,2,21,
Cc1cccc(NC(=O)CCc2ccc(N3C(N)=NC(N)=NC3(C)C)cc2)c1,.,-3,.,.,.,.,.,
CCCCCCn1c(=O)n2n(c1=O)[C@@H]1CN(S(=O)(=O)c3ccc(C)cc3)C[C@]1(O)[C@@H](OC(=O)NCC1CCCCC1)C2,.,65*,.,.,.,.,-26,
COc1ccccc1NC(=O)Nc1sccc1-c1nc2ccccc2s1,.,78*,.,.,.,.,22,
Cc1cc(C)c(C)c(S(=O)(=O)Nc2ccc3cn[nH]c3c2)c1C,.,92*,.,.,.,.,13,
CCOc1ccc(C(=O)CCC(=O)N2CCN(c3ccc(O)cc3)CC2)cc1,.,67*,.,.,.,.,3,
CCC(COC)Oc1cc(NCc2ccccc2)c2ncn(C(C)C)c2c1 (stereo not given),.,83*,.,.,.,.,40,
O=C(Nc1ccccc1C(=O)O)c1ccc2ccccc2n1,0.9,74*,13,2,4,9,70*,Diaph ctr 10uM=59*;Diaph ctr 30uM=68*
Cc1nn(C(=O)c2cccnc2)c(C)c1Sc1ccc(Br)cc1,0.9,67*,12,1,-8,0,44,
NC(=O)c1sc2nc(N3CCOCC3)c3c(c2c1N)CCCC3,0.7,66*,32,1,41,5,12,
Cc1ccc(CNC(=O)c2cc(=O)c3ccccc3o2)cc1,.,6,.,.,.,.,.,
C=CCN1CC(C(=O)N2CCC(Cc3ccc(Cl)cc3)(C(=O)OCC)CC2)CC1=O (stereo not given),.,5,.,.,.,.,.,
COc1ccc(C2CC(=O)N3CN(c4ccc(C)c(Cl)c4)CSC3=C2C#N)cc1OC (stereo not given),0.4,59*,60*,-3,-2,18,3,
CC1(OC(=O)CCc2ccccc2)C(=O)C=C2C=C(c3ccc(C#N)cc3)N(C3CC3)C=C2C1=O (stereo not given),.,83*,.,.,.,.,49,
Cc1cc(=O)n2[nH]c(N)c(N=Nc3ccccc3)c2n1,0.9,3,8,0,5,12,.,
COc1nc(-c2ccccc2)ncc1S(=O)(=O)c1ccccc1,0.7,-4,25,0,3,10,.,
CC1=C/C(=N\OS(=O)(=O)c2ccccc2)C(C)=CC1=O,0,111*,100*,-1,100*,4,105*,Diaph ctr 10uM=98*;Diaph ctr 30uM=103*
Cc1cc(=O)n2c3c(c4c(cc13)c(CN(C)C)cc(=O)n4C)OC2,.,47,.,.,.,.,.,
COc1cccc(/C=N/NC(=O)CSc2cccc3cccnc23)c1,.,69*,.,.,.,.,54*,Diaph ctr 10uM=64*;Diaph ctr 30uM=41

# High-throughput results deposited in PubChem BioAssay by several laboratories.
